Bioassay records from PubChem.
The list is not random: actives were taken first. Their share in the collection is about 1.9%.
Scp1 inh – Scp-1 phosphatase inhibitors, primary screen, biochemical, colorimetric, uHTS | hit rate 0.88% among 340,000 | inhibition, % at 20 µM | Recombinant Scp1, phosphopeptide, malachite green phosphate absorbance | Carboxy-terminal domain RNA polymerase II polypeptide A small phosphatase 1 (Homo …;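 active = inhibition above about 50% at 20 µM, limit read from the data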;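 also: plate controls were DMSO wells with enzyme for no effect and wells lacking enzyme for full effect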
Target sequence (Q9GZU7 76-261 limits assumed): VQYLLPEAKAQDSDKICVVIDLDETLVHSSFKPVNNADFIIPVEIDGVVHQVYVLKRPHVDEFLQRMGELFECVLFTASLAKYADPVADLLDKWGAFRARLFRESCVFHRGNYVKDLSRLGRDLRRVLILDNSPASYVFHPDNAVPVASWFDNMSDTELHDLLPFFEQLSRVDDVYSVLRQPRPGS
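Times: enzyme reaction 45 min at room temperature, colour 5 min, stabilisation 30 min. Material: SCP-1 catalytic fragment, aa 76-261. Medium: Acidic Tris acetate buffer with magnesium and detergent. Signal: colorimetric free-phosphate detection, absorbance 630 nm. Read-out basis: % inhibition of SCP-1 phosphate liberation. Reagent: Phosphorylated 17-residue peptide substrate.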
LMPTP inh – LMPTP phosphatase inhibitors, primary screen, biochemical, fluorescence intensity, uHTS | hit rate 0.22% among 360,000 | Low molecular weight phosphotyrosine protein phosphatase (Homo sapiens), P24666 | inhibition, % at 20 µM | AID 651560, 2012 | recombinant LMPTP-A, OMFP fluorogenic substrate;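 active = compounds that cut the enzyme signal by at least half of the control window in the single-dose screen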;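 also: plate controls were DMSO wells with enzyme plus substrate for no effect and substrate without enzyme for full effect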
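Assay system: LMPTP-A phosphatase enzyme | Input: 0.625 nM enzyme | Also added: Fluorogenic phosphatase substrate OMFP at 400 µM final | Compound dosing: One test concentration per compound, 20 µM, with 3% DMSO overall | Schedule: 50 min enzyme reaction at room temperature, protected from light | Signal: Fluorescence intensity | Benchmarks: no-enzyme and uninhibited controls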
DNMT1 inh – human DNMT1 methyltransferase inhibitors, primary screen, biochemical, molecular beacon, fluorescence, HinP1I cleavage, uHTS | inhibition (reported as % activation of signal), % at 10 µM | hit rate 0.83% among 360,000 | AID 588458, 2011; in the data active = inhibition above about 50%
SUMO1 PPI mod – modulators of SUMO1 protein-protein interactions, primary screen, biochemical, uHTS; Small ubiquitin-related modifier 1 (Homo sapiens), P63165; SUMO1 binding to a labelled peptide, TR-FRET, 1 h; inhibition, % at 20 µM; hit rate 0.33% among 360,000; AID 602429, 2012; in the data active = inhibition above about 37%
Target sequence (P63165 whole entry, looked up): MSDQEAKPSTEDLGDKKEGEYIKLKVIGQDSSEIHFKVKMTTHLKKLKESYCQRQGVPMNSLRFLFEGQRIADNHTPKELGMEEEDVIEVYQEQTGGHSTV
UBC9 SUMO inh – inhibitors of in vitro SUMOylation cascade, primary screen, biochemical, HTRF, uHTS; SUMO-conjugating enzyme UBC9 (Homo sapiens), P63279; AID 2006, 2009; HTRF SUMOylation assay, SAE1/SAE2 + UBC9; hit rate 0.36% among 290,000; inhibition, % at 35 µM; in the data active = inhibition above about 50%, passing the limit was not always enough
Target sequence (P63279 whole entry, looked up): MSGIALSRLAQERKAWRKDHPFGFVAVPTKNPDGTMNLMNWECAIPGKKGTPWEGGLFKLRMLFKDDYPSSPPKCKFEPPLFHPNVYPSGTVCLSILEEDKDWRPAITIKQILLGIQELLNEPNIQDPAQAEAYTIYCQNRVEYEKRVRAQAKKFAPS
STEP block – STEP phosphatase inhibitors, primary screen, biochemical, fluorescence intensity, uHTS. recombinant STEP, OMFP fluorogenic substrate. inhibition, % at 20 µM. hit rate 0.25% among 360,000. AID 588621, 2011;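 active = inhibition at 20 µM, scaled per plate between control wells, above about 37%, limit read from the data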;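 also: 0% = DMSO with enzyme and substrate and 100% = substrate only without enzyme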
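Assay system: isolated STEP enzyme. Buffer or medium: pH 6.0 Bis-Tris with DTT and Tween 20. Also added: fluorogenic phosphatase substrate OMFP at 25 µM final. Dosing: 20 µM, 1% DMSO. Timing: 20 min reaction, room temperature, in the dark. Measured by: fluorescence intensity, excitation 480 nm, emission 540 nm. Evaluation: normalized % inhibition.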
Active calls of the source: *; x = no result shown.

SMILES	Scp1 inh	LMPTP inh	DNMT1 inh	SUMO1 PPI mod	UBC9 SUMO inh	STEP block
O=C(N/N=C/c1ccoc1)c1cccc([N+](=O)[O-])c1	24	1	22	-23	1	10
CC(C)NC(=O)Nc1cccc2c1O[C@H](CN(C)C(=O)NC1CCCCC1)[C@H](C)CN([C@H](C)CO)C2=O	5	0	-1	4	x	5
Cc1cc(C)c(C)c(SCC(=O)Nc2oc(C)c3c(C)n[nH]c(=O)c23)c1C	-2	-3	-4	-17	x	1
CC(=O)c1ccc(NC(=O)Nc2cccnc2)cc1	1	-1	1	-5	58*	-2
N#Cc1cnn2c(-c3ccccc3)ccnc12	-5	1	0	-6	50*	1
C#Cc1ccc([C@@H]2C=C(C(=O)NCc3ccccc3)O[C@H](OCc3ccc(CO)cc3)C2)cc1	-6	3	-10	-1	19	-1
Oc1ccccc1CNc1cccc2cccnc12	-1	2	-45	2	76*	0
COC(=O)[C@H]1C[C@@]2(O)CN(S(=O)(=O)c3ccc(C)cc3)C[C@@]2(OC(=O)NC2CCCC2)C[C@H]1C(=O)OC	x	-1	3	-2	x	0
Cc1cc2cc(CNC(=O)c3ccc4c(c3)OCO4)ccc2n1C	-1	55*	-5	-22	-12	0
Cc1ccc(C)c(N(CC(=O)N2CCCC2)S(C)(=O)=O)c1	-5	1	-3	5	4	0
CCc1nnc(NC(=O)CSc2ncnc3c2oc2ccccc23)s1	-7	1	-21	66*	-42	0
O=C(Cn1ncc(Cl)c(Cl)c1=O)Nc1ccc2c(c1)OCO2	0	10	47	1	x	-1
O=C(Nc1nccs1)c1cc(-c2ccccn2)nc2c(Cl)cccc12	-5	0	27	53*	22	0
C=CCn1c(N)c(C(=O)OC(C)(C)C)c2nc3ccccc3nc21	-3	0	-3	-2	98*	3
N#Cc1c(NC(=O)c2ccc(Br)o2)n(-c2ccccc2)c2nc3ccccc3nc12	25	10	51*	36	95*	5
CCCCC(CC)CN=C(N)NC(N)=NCCCCCCN=C(N)NC(N)=NCC(CC)CCCC (stereo not drawn)	-12	1	-86	86*	x	7
COc1ccc(-n2nnnc2SCC(=O)NNC(=O)c2ccc([N+](=O)[O-])cc2)cc1	5	1	3	19	8	-2
CC(C)c1onc(C(=O)N2CCN(C(c3ccccc3)c3ccccc3)CC2)c1[N+](=O)[O-]	21	-1	3	43*	-10	1
Cn1c(=O)n(C)c2cc(N3CCOCC3)c(NC(=O)c3ccc(F)cc3)cc21	-2	-1	3	49*	-11	-2
CCOC(=O)c1sc(NC(=O)C2CCCO2)c(C(=O)OCC)c1C (stereo not drawn)	x	x	x	x	-9	x
CCOc1ccc(C(=O)NCC(=O)NC(C)c2ccc(-n3ccnc3)cc2)cc1OCC (stereo not drawn)	-2	-1	1	45*	2	-2
Cc1ccc(S(=O)(=O)c2nnn3c2nc(NCCCN2CCCC2=O)c2ccccc23)cc1C	3	2	-1	56*	-217	1
CCCCn1c(NC(=O)c2ccccc2)c(C#N)c2nc3ccccc3nc21	-5	16	76*	42*	98*	2
COc1ccc(Br)cc1CN(C)CC(=O)Nc1ccccc1Cl	1	2	0	-1	-9	0
Cc1c(Br)c([N+](=O)[O-])nn1CC(=O)NCCc1ccc(Cl)cc1	0	1	-2	43*	14	0
SMILES	Scp1 inh	LMPTP inh	DNMT1 inh	SUMO1 PPI mod	UBC9 SUMO inh	STEP block
O=C(COC(=O)c1ccco1)Nc1ccc2[nH]c(=O)[nH]c2c1	-5	0	1	51*	x	-3
COc1ccccc1NC(=O)c1cccc(S(=O)(=O)N2CCOCC2)c1	-7	0	-3	-3	18	0
Cc1nc2cc(NC(=O)c3ccc(Br)s3)ccc2s1	7	3	-4	-1	-1	41*
O=C(COc1ccc(/C=N/NC(=O)c2ccccc2Br)cc1)Nc1ccccc1	-8	0	-4	-4	3	-1
CC(=O)N(c1ccccc1)c1nc2ccccc2s1	-1	-1	0	2	x	0
C[C@@H]1Cc2c(O)c(O)cc(O)c2C(=O)O1	26	0	39	2	2	4
Cc1ccc(C(=O)c2c(C)oc3c2C(=O)C(=O)c2ccccc2-3)cc1	-7	4	52*	18	92*	17
CCOc1cc(/C=N/NC(=O)c2ccc(-c3csc(Nc4ccc(C)cc4)n3)cc2)ccc1OCC(=O)O	66*	92*	78*	19	50	84*
Nc1sc(-c2ccccc2)cc1C(=O)N1CCN(c2ccccc2)CC1	x	3	x	0	x	x
NC(=O)c1ccc(NCCc2cccs2)cc1	x	-1	-3	39*	x	-1
O=C(c1ccc(CSc2nc3ccncc3[nH]2)cc1)N1CCCCC1	-13	13	-5	6	-9	-1
O=C(CSc1nnc(NC(=O)c2ccco2)s1)Nc1ccccc1	-3	-2	-1	3	22	1
O=c1[nH]c(=S)[nH]c2c1C(c1ccc(Br)cc1)c1c([nH]c(=S)[nH]c1=O)O2	97*	68*	67*	115*	80*	92*
C=CCn1c(=NC(=O)c2cccs2)sc2cccc(OC)c21	-20	4	-1	-3	-18	0
C/C(=N\Nc1ccc(C(=O)O)cc1)c1ccc(Br)cc1	52*	3	43	1	16	30
CCc1nc2c(OCc3ccc(C#N)cc3)cccn2c1N(C)C(=O)c1cccs1	x	0	-4	0	x	1
S=C(Nc1cccc(Cl)c1)Nc1cccc2cnccc12	-12	4	-32	14	98*	3
